# GPR7 antagonist: human neuropeptides B/W receptor 1 antagonism; inhibition, % at 4.4 µM; P48145; GPR7-expressing cells, fluorescence antagonist assay; hit rate 1.1% among 290,000; in the data active = inhibition above about 16%, passing the limit was not always enough;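 note: cells stimulated with the agonist NPW; 0% = agonist with vehicle and 100% = vehicle without agonist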
# Target sequence (P48145 whole entry, looked up): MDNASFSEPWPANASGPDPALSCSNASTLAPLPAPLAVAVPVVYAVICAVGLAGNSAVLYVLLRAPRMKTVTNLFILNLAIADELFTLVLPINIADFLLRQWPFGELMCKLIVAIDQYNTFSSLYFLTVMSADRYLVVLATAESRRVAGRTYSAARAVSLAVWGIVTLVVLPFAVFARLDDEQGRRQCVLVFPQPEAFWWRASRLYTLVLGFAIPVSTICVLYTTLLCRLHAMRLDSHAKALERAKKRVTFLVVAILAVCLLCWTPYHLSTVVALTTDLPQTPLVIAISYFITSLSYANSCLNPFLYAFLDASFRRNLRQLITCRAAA
# core dimer inh: blocks dimerization of HCV core protein | TR-FRET GST/Flag-core106 dimerization, 1536-well | inhibition, % at 5 µM | hit rate 0.33% among 300,000;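 active = inhibition above the mean of all tested compounds plus 3 SD, set per screening campaign, cut at about 45% in these data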
#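 Test system: GST/Flag-tagged HCV core106 proteins; Medium: KF-containing HEPES buffer, pH 7.45, DTT, CHAPS, BSA; Times: compound-protein-antibody incubation 4 h at 22.5 °C; Detection: TR-FRET 671 and 617 nm emission; Benchmarks: wells lacking GST-core106 and wells with excess unlabelled core106.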
# p-CIP stab down: p/CIP protein destabilization. F442A p/CIP-EGFP cells, EGFP fluorescence, 16 h. hit rate 0.01% among 290,000. decrease of EGFP signal, % at 10 µM. AID 1984;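 active = EGFP signal decrease of at least 30% at 10 µM or well 3 SD below plate mean, unless failing retest; inactive = the rest, including hits failing retest or dose response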
# FID counter: counter-screen for HCV NS3 helicase inhibitors: DNA intercalator displacement; DNA fluorescent intercalator displacement, fluorescence; AID 1845; inhibition, % at 7.9 µM; hit rate 0.17% among 290,000; in the data active = inhibition above about 37%;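 note: 0% = vehicle and 100% = reference compound; higher means more ethidium bromide displaced from hairpin DNA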
# HCV NS3 hel inh: HCV NS3 helicase inhibition; hit rate 0.56% among 290,000; inhibition, % at 10.9 µM; NS3 helicase DNA unwinding, Cy5 molecular beacon fluorescence;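 active = inhibition above the mean of all tested compounds plus 3 SD, set per campaign, cut at about 35% in these data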;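 note: 0% = DMSO wells and 100% = thioflavine S control wells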
#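 System: NS3 helicase fragment of HCV / Schedule: 1 h at 25 °C / Control set: DMSO alone as 0% and 110 µM thioflavine S as 100% / Reagent: Cy5/quencher beacon DNA duplex and ATP to start / Technique: Cy5 fluorescence / Replication: singlicate / Evaluation: % inhibition of end-to-start signal ratio versus controls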
# Active calls of the source: *; · = no result shown. This is a sample that favours compounds with a hit; in the whole collection about 1.9% have one here.
SMILES,GPR7 antagonist,core dimer inh,p-CIP stab down,FID counter,HCV NS3 hel inh
O=C(CN(Cc1ccccc1Cl)C(=O)c1csnn1)NCCc1ccccc1,8,1,-7,-34,0
O=[N+]([O-])c1cccc(-c2nnc(-c3ccccc3)o2)c1,3,4,-19,3,1
CC1CC(C)CN(CC(=O)NC(c2ccccc2)c2ccccc2)C1 (configuration not stated),5,2,-15,37*,-21
CCN(CC)CCCNc1nc2cc(OC)c(OC)cc2c2nc(-c3ccccc3)nn12,5,-4,-4,50*,-13
CCOc1ccccc1CNS(=O)(=O)c1ccc2[nH]c(=O)sc2c1,21*,-9,-7,-4,-4
c1ccc(Cn2c(SCc3nc4ccccc4s3)nnc2-c2ccco2)cc1,-3,50*,-2,-39,19
CC(=O)NNS(=O)(=O)c1scc(S(=O)(=O)c2ccc(Cl)cc2)c1C,-11,6,-5,-6,1
Cc1cc(C)n2c(SC/C(O)=C(\C#N)c3nc4ccccc4[nH]3)nnc2n1,-15,75*,-15,-7,15
COCCCNc1nc(-c2ccc(Cl)cc2)nc2ccccc12,8,-4,-13,6,-15
C=C(C)CSc1nc2sc3c(c2c(=O)n1-c1ccccc1)CCN(C)C3,-12,12,-2,-8,-52
Cc1ccc(C(=O)c2c[nH]c3c(F)cc(F)cc3c2=O)cc1,-12,-3,4,-1,-5
Cn1c(SCC(=O)NC(=O)NCc2ccco2)nnc1-c1ccccc1,-9,57*,3,-10,7
CCNC(=O)NC(=O)CSc1cccc(C(F)(F)F)c1,-1,0,-11,-6,-1
Nc1ccc2nc(-c3cccc(-c4nc5ccc(N)cc5[nH]4)n3)[nH]c2c1,3,-26,-15,31,-63
CN(c1ccc(C(=O)NC2CCCCC2)cc1)S(=O)(=O)c1ccccc1,0,-1,-15,-40,16
CN(C)c1ccc(S(=O)(=O)N2CCCCC2)cc1NC(=O)C1=NN(c2ccccc2)C(=O)CC1,-7,-1,2,-3,-8
C/C(=N\NC(=O)c1nnn(-c2nonc2N)c1-c1ccc(Cl)c(Cl)c1)c1ccncc1,0,-1,13,-8,-11
COc1ccc(Nc2cc(C(=O)NCCCOC(C)C)c3ccccc3n2)c(OC)c1,-4,3,-1,-19,-24
O=C1/C(=C\c2ccco2)SC(=S)N1c1ccccc1,-5,-5,-11,-6,37*
CCCCCc1nnc(NC(=O)Cc2cccs2)s1,-3,71*,-10,-19,9
O=C(COc1ccccc1)Nc1ccc(S(=O)(=O)N2CCCC2)cc1,17*,9,-14,-15,10
CCOC(=O)c1cc(CC)sc1NC(=O)CN1C(=O)C(=O)N(CC(C)C)C1=O,·,0,·,·,·
CO/N=C/NC(=O)c1c(OC)ccnc1Oc1ccc(F)cc1,2,-3,5,71*,10
CCCN1CCC(NCc2cn(C)nc2-c2ccc(Oc3ccccc3)cc2)CC1,6,3,2,39*,-61
O=C(NCc1csc(-c2cccs2)n1)C1CCCCC1,-13,-4,-2,-14,-7
SMILES,GPR7 antagonist,core dimer inh,p-CIP stab down,FID counter,HCV NS3 hel inh
Cc1ccc(NC2CCCN(C(=O)c3ccoc3C)C2)cc1C (configuration not stated),-9,·,-15,-20,-5
CCN(CC)c1ccc2c(Cl)c(Br)c(=O)oc2c1,41*,-91,-99,-4,12
COc1ccc(OC)c(Nc2nc(NCCCN(C)C)nc(N)c2[N+](=O)[O-])c1,-12,-7,-1,41*,-22
COc1cc(/C=C2/C(=O)NN(c3ccc(Cl)cc3)C2=O)cc(Br)c1O,-4,-6,11,-12,23
CCn1nc(C)cc1C(=O)N1CCc2c([nH]c3ccccc23)C1c1cc(F)ccc1F (configuration not stated),19*,3,-5,-32,-8
CCc1nnc(NC(=O)CSc2nnc(Cc3cc(=O)[nH]c(=O)[nH]3)n2-c2cccc(OC)c2)s1,17*,-10,-2,-22,18
CCOC(=O)c1cccc(N2C(N)=NC(N)=NC2(C)C)c1,16*,-7,2,-1,2
O=C(CSCC(=O)NC1CC1)Nc1ccc2ccccc2c1,20*,·,-3,-4,7
COC(=O)c1ccc(CNC(=O)C2CCC(=O)N(CCN3CCOCC3)C2)cc1 (configuration not stated),-15,·,-15,-6,9
O=C(NNC(=O)c1cc(Cl)ccc1[N+](=O)[O-])c1csc(N2CCOCC2)n1,·,2,·,·,·
COC(=O)c1ccccc1NC(=O)c1ccc2nccnc2c1,-10,51*,-3,1,4
C=CCc1ccc(OCC(O)CN2CCc3ccccc3C2)c(OC)c1 (configuration not stated),-3,2,4,6,-32
S=C(Nc1ccccc1)N1CCC(C2CCN(C(=S)Nc3ccccc3)CC2)CC1,19*,1,0,1,21
COc1ccc2oc(=O)c(C(=O)NCc3ccccc3)cc2c1,3,-1,-2,-10,1
CCOc1ccc(NC2OCC(O)C(O)C2O)c([N+](=O)[O-])c1 (configuration not stated),4,-4,-7,1,8
Cc1ccccc1CSCC(=O)NC(=O)NCc1ccco1,-7,58*,-6,-8,17
CCOC(=O)C1CCN(C(c2cccnc2)c2c(NC(=O)c3ccco3)sc(C)c2C)CC1 (configuration not stated),27*,6,-2,-25,-13
O=C(Nc1nc(-c2ccco2)c(-c2ccco2)s1)c1cnccn1,·,69*,·,·,·
CCOC(=O)c1c(-c2ccco2)csc1NC(=O)COC(=O)c1cnc(C)cn1,·,52*,·,·,·
CC(C)CN(C(=O)c1ccc(S(=O)(=O)N2CCCC2)cc1)C1CCS(=O)(=O)C1 (configuration not stated),·,0,·,·,·
Nc1ccc2nc(-c3ccc(-c4nc5ccc(N)cc5[nH]4)cc3)[nH]c2c1,-16,-27,37,52*,-48
C/C(=C\c1ccc(C)o1)C(=O)c1c(C)cc(C)[nH]c1=O,20*,12,-7,-6,19
COc1ccc(N2C(=S)NC3CS(=O)(=O)CC32)cc1 (configuration not stated),2,0,12,-1,11
CN(C)Cc1cc(C(C)(C)c2cc(CN(C)C)c(O)c(CN(C)C)c2)cc(CN(C)C)c1O,-2,0,-2,38*,-1
O=c1c2c3c(sc2[nH]c(=S)n1Cc1ccco1)CCC3,-11,48*,-6,-16,11
Cc1ccc(Cc2c(C)nc3nc(SCC(=O)NCCCN4CCCCCC4)nn3c2C)cc1,21,94*,-50,24,-26
Cc1nn(CC(=O)N2c3ccccc3NC(=O)C2(C)C)c(C)c1[N+](=O)[O-],-9,-2,-9,3,-3
